Measurements taken from ChEMBL document CHEMBL3861952, “Donepezil-like multifunctional agents: Design, synthesis, molecular modeling and biological evaluation” (Eur J Med Chem, 2016).
Active and inactive are the calls of the source. The calls are words filed in the database; no cut-off is given here.

Tests used:
Homo sapiens [1] = organism: Homo sapiens; test: Selectivity index, ratio of IC50 for human recombinant MAOB to IC50 for human recombinant MAOA
Summary of the method: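 Separate 30 min pre-incubations at 37 °C of serial inhibitor dilutions with recombinant human MAO-A (360 mU/mL) or MAO-B (67.5 mU/mL). Then 1 mM p-tyramine with HRP/Amplex UltraRed added, pH 7.4, and fluorescence followed ≥1 h. Index taken as IC50(MAO-B)/IC50(MAO-A); ≥3 experiments in triplicate.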

Homo sapiens [2] = organism: Homo sapiens; test: Selectivity ratio of IC50 for human recombinant AChE to IC50 for human recombinant BuChE
[3] = Antioxidant activity of the compound assessed as time required to induce AAPH-mediated linoleic acid peroxidation (reference value: 40 to 60 mins); format: functional
[4] = Antioxidant activity of the compound assessed as DPPH radical scavenging activity after 60 mins by spectrophotometric method; format: functional
Summary of the method: (§1)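 DPPH scavenging: mixture shaken vigorously and left 60 min. Absorbance at 517 nm read and % activity calculated; trolox as comparator. Three replicates averaged.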

[5] = Antioxidant activity of the compound assessed as AAPH radical scavenging activity measured as trolox equivalent at 0.1 to 1 uM preincubated for 15 mins with fluorescein followed by addition of AAPH measured every min for 1 hr by oxygen radical absorbance capacity assay; format: functional
Summary of the method: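 ORAC: compound diluted in 75 mM PBS pH 7.4 (0.1–1 μM) and pre-incubated 15 min at 37 °C with 70 nM fluorescein. 12 mM AAPH then added and fluorescence (ex 485/em 520) read every minute for 1 h. Net area under the decay curve converted against a trolox standard curve; melatonin as reference.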

[6] = Antioxidant activity of the compound assessed as inhibition of Cu2+/ascorbic acid-induced H2O2 production at 0.1 to 1 uM after 10 mins by horse-radish peroxidase/amplex red-based fluorometric method; format: functional
Summary of the method: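 H2O2 generated by 0.2 μM Cu(II) plus 10 μM ascorbic acid, incubated 10 min at room temperature with varying compound concentrations. HRP/Amplex Red mixture then added to quantify H2O2 formed.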

[7] = Antioxidant activity of the compound assessed as DPPH radical scavenging activity at 50 uM after 60 mins by spectrophotometric method; format: functional; summary of the method: as §1

Row | SMILES | Ratio IC50 (Homo sapiens [1]) | Ratio IC50 (Homo sapiens [2]) | further results
1 | C#CCN(Cc1ccc2cccc(O)c2n1)C(C#N)CC1CCN(Cc2ccccc2)CC1 (stereo not given) | > 8.2 | 1650 | 
2 | C#CCN(Cc1ccc2cccc(O)c2n1)C(C#N)CCC1CCN(Cc2ccccc2)CC1 (stereo not given) | > 9.9 | 0.7 | TIME [3]: 0.833 to 1 h; Activity [4]: Dose-dependent effect; Activity [5]: 1.12 equiv; inhibition [6]: Active
3 | C#CCN(CCCC1CCN(Cc2ccccc2)CC1)Cc1ccc2cccc(O)c2n1 | > 2.7 | 65 | 
4 | C#CCN(Cc1ccc(O)c2ncccc12)C(C#N)CCC1CCN(Cc2ccccc2)CC1 (stereo not given) | 1.8 |  | 
5 | C#CCN(CCC1CCN(Cc2ccccc2)CC1)Cc1ccc2cccc(O)c2n1 | > 2.8 | 52 | 
6 | C#CCN(Cc1ccc2cccc(O)c2n1)C(C#N)C1CCN(Cc2ccccc2)CC1 (stereo not given) | > 9.8 | 2140 | 
7 | COc1ccc2[nH]cc(CCNC(C)=O)c2c1 |  |  | Activity [5]: 2.51 equiv
8 | Cc1c(C)c2c(c(C)c1O)CCC(C)(C(=O)O)O2 (stereo not given) |  |  | TIME [3]: 1.67 to 2 h; Activity [7]: Active
9 | C#CCN(Cc1ccc2cccc(O)c2n1)CC1CCN(Cc2ccccc2)CC1 | > 2.2 | 152 | 
